Series [1] in a line: Stability of the compound in complete cell culture medium measured upto 100 hrs by LC/MS/MS analysis. The class given is physicochemical. Put shortly: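 Compound incubated at 37 °C in the cell culture media used for cellular assays; percentages of parent and conversion products determined at time points up to 96 h.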
The target of series [2] is T1, Signal transducer and activator of transcription 3 (Homo sapiens, UniProt P40763). Briefly: Binding affinity to human recombinant STAT3 assessed as dissociation constant incubated for 15 mins by biolayer interferometry. Put shortly: (§1)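 Biolayer interferometry with recombinant human STAT1, STAT2, STAT3, STAT4, STAT5A, STAT5B or STAT6 proteins containing their SH2 domain. Compound run in 2× serial dilutions from 200 nM. Kd taken from steady-state fitting of equilibrium responses against concentration using a 1:1 binding model.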
(Biolayer interferometry detects binding as a change in optical thickness at a sensor tip.)

For series [3], the target named is T1, Signal transducer and activator of transcription 3. Briefly: Induction of STAT3 degradation in human MOLM-16 cells assessed as decrease in STAT3 level at 1 uM incubated for 4 hrs by proteomic analysis. The class given is cell-based. The settings on record: MOLM16. Put shortly: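 MOLM-16 cells treated with 1 or 10 μM for 4 h. Protein levels measured by quantitative proteomics across more than 7000 proteins.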

Series [4] has the same target. Briefly: Induction of STAT3 degradation in human SU-DHL-1 cells incubated for 4 hrs by western blot analysis. The format is cell-based. A digest of the protocol:
(§2)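 Cells treated 4 h with compounds across 25 nM to 100 μM; STAT proteins detected by Western blot with GAPDH as loading control; STAT3 DC50 estimated by densitometry of STAT3 relative to GAPDH. Applies to MOLM-16 for all STATs, and to SU-DHL-1 and SUP-M2 for STAT3.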

Series [5] concerns Mus musculus. As to the kind of experiment: In vivo induction of STAT3 degradation in SCID mouse xenografted with human SU-DHL-1 cells assessed as reduction in phosphorylated STAT3 level in tumor tissue at 50 mg/kg, iv measured after 24 hrs by immunoblotting analysis. The class given is functional, organism-based. A digest of the protocol: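 SCID mice bearing MOLM-16 or SU-DHL-1 xenografts given a single iv dose of 50 mg/kg or dosing vehicle. Tumor lysates immunoblotted for p-STAT3 Y705 and total STAT3 at time points up to 48 h (MOLM-16) and 24 h (SU-DHL-1).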

For series [6], the target named is T2, Signal transducer and activator of transcription 1-alpha/beta (Homo sapiens, UniProt P42224).
T2 sequence (P42224 whole entry): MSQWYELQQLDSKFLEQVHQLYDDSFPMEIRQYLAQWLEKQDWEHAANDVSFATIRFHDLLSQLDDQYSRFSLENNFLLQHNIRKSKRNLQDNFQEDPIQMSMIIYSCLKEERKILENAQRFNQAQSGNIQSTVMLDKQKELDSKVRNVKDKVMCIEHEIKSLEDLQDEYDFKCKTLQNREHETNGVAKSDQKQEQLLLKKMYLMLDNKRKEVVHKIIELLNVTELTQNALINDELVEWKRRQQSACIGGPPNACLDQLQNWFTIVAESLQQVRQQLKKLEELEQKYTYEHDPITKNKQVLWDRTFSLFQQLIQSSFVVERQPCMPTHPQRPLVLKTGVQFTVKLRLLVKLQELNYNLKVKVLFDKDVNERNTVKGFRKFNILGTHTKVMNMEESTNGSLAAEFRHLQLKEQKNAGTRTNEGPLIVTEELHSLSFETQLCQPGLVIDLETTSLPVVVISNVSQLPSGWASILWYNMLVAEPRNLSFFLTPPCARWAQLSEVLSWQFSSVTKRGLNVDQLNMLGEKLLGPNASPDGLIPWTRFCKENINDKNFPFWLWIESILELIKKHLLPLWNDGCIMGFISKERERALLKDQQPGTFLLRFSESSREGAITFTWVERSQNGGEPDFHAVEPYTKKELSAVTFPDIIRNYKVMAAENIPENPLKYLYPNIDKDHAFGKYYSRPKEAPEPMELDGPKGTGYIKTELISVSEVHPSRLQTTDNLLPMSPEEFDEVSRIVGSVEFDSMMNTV
As to the kind of experiment: Binding affinity to human recombinant STAT1 assessed as dissociation constant incubated for 15 mins by biolayer interferometry. A digest of the protocol:
as §1

Series [7] in a line: Drug uptake in SCID mouse xenografted with human MOLM16 cells assessed as (2-(((5S,8S,10aR)-8-(((S)-5-amino-1-(benzhydrylamino)-1,5-dioxopentan-2-yl)carbamoyl)-3-(8-(2-(2,6-dioxopiperidin-3-yl)-1-oxoisoindolin-4-yl)oct-7-yno yl)-6-oxodecahydropyrrolo[1,2-a][1,5]diazocin-5-yl)carbamoyl)-1H-indole-5-carbonyl)phosphonic acid level in plasma at 50 mg/kg, iv measured after 24 hrs by LC-MS/MS. The format is ADME, organism-based. Conditions: in vivo. Put shortly: (§3)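 SCID mice bearing MOLM-16 xenografts given a single iv dose of 50 mg/kg. Concentrations of parent and hydrolysis product measured in plasma (ng/mL) and tumor tissue (ng/g) at 1, 6 and 24 h.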
In general terms: In xenograft studies the graft and the host belong to different species.

Series [8] concerns the target Protein cereblon/Signal transducer and activator of transcription 3 (Homo sapiens, UniProt P40763+Q96SW2). Briefly: Protac activity at CRBN/STAT3 in human SU-DHL-1 cells assessed as degradation of STAT3 incubated for 4 hrs by western blot analysis. The class given is cell-based. Put shortly:
as §2
For orientation: Immunoblotting shows a protein as a band on a membrane.

The target of series [9] is Protein cereblon/Signal transducer and activator of transcription 1-alpha/beta (Homo sapiens) (UniProt P42224+Q96SW2). As to the kind of experiment: Protac activity at CRBN/STAT1 in human SU-DHL-1 cells […] at 0.25 to 100 uM incubated for 4 hrs by Western blot analysis. The format is cell-based. Conditions: dose lower 0.25 µM.
A short description of series [10]: Drug uptake in SCID mouse xenografted with human MOLM16 cells assessed as (2-(((5S,8S,10aR)-8-(((S)-5-amino-1-(benzhydrylamino)-1,5-dioxopentan-2-yl)carbamoyl)-3-(8-(2-(2,6-dioxopiperidin-3-yl)-1-oxoisoindolin-4-yl)oct-7-yno yl)-6-oxodecahydropyrrolo[1,2-a][1,5]diazocin-5-yl)carbamoyl)-1H-indole-5-carbonyl)phosphonic acid level in plasma at 50 mg/kg, iv measured after 6 hrs by LC-MS/MS. The class given is ADME, organism-based. Conditions: in vivo. A digest of the protocol:
as §3

A short description of series [11]: Drug uptake in SCID mouse xenografted with human MOLM16 cells assessed as (2-(((5S,8S,10aR)-8-(((S)-5-amino-1-(benzhydrylamino)-1,5-dioxopentan-2-yl)carbamoyl)-3-(8-(2-(2,6-dioxopiperidin-3-yl)-1-oxoisoindolin-4-yl)oct-7-yno yl)-6-oxodecahydropyrrolo[1,2-a][1,5]diazocin-5-yl)carbamoyl)-1H-indole-5-carbonyl)phosphonic acid level in tumor tissue at 50 mg/kg, iv measured after 1 hrs by LC-MS/MS. The class given is ADME, organism-based. Conditions: in vivo. A digest of the protocol:
as §3

Series [12] deals with Protein cereblon/Signal transducer and activator of transcription 4 (Homo sapiens) (UniProt Q96SW2+Q14765). As to the kind of experiment: Protac activity at CRBN/STAT4 in human SUP-M2 cells assessed as STAT4 degradation at 0.25 to 100 uM incubated for 4 hrs by Western blot analysis. The class given is cell-based. The settings on record: SUPM2, dose 0.25-100 µM.
Series [13] addresses Protein cereblon/Signal transducer and activator of transcription 6 (Homo sapiens) (UniProt P42226+Q96SW2). As to the kind of experiment: Protac activity at CRBN/STAT6 in human MOLM16 cells assessed as STAT6 degradation at 0.25 to 100 uM incubated for 4 hrs by Western blot analysis. The class given is cell-based. The settings on record: dose 0.25-100 µM. Put shortly: as §2

Data on two compounds can be found in ChEMBL document CHEMBL4706770, “SD-91 as A Potent and Selective STAT3 Degrader Capable of Achieving Complete and Long-Lasting Tumor Regression” (ACS Med Chem Lett, 2021).

Active and inactive are the calls of the source. No cut-off for these calls is given here.

One may read the Kd as the equilibrium constant for the complex coming apart. For orientation: DC50 means the concentration giving 50% degradation.

T1 sequence (P40763 whole entry, the tested form may be a part): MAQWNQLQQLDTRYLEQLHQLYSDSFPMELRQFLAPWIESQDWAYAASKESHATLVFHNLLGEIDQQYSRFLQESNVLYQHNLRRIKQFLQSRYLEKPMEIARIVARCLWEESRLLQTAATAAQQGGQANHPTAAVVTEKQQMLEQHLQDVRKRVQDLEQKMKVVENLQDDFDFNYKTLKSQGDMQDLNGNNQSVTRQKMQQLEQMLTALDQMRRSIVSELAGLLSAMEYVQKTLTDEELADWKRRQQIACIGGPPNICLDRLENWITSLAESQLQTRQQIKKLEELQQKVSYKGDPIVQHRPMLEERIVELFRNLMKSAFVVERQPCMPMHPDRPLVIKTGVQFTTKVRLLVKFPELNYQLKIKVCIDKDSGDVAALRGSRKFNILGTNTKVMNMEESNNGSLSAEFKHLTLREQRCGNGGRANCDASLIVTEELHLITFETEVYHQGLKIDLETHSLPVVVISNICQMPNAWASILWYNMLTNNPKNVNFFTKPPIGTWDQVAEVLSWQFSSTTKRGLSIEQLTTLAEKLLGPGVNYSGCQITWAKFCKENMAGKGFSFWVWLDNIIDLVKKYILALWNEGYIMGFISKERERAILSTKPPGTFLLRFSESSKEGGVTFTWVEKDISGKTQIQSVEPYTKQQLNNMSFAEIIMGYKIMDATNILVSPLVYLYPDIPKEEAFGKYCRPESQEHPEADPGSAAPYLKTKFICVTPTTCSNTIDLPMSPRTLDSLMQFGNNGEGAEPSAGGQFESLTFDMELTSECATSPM
Chain of Protein cereblon/Signal transducer and activator of transcription 6 (Homo sapiens) (P42226 2-847 limits assumed): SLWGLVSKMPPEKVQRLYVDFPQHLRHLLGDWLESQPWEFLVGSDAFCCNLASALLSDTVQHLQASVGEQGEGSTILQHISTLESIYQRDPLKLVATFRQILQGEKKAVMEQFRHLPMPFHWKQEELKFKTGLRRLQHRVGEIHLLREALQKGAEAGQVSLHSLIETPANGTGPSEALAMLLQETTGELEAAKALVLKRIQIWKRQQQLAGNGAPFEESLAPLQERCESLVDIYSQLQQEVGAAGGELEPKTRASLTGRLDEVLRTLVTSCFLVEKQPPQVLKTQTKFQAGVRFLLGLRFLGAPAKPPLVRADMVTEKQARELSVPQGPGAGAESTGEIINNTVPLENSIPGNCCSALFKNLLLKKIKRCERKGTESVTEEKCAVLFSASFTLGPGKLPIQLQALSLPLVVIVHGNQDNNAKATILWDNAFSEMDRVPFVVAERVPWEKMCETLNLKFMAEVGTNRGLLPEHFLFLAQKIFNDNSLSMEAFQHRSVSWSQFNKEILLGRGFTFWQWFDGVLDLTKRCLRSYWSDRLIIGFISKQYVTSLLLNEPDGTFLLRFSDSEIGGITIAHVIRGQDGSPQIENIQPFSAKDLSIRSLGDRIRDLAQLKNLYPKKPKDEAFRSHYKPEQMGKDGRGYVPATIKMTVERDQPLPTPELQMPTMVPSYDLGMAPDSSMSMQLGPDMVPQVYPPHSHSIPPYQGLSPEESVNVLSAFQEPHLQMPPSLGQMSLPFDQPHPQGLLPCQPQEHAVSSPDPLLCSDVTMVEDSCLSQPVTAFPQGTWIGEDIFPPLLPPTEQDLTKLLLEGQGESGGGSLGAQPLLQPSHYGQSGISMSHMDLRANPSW
Chain of Protein cereblon/Signal transducer and activator of transcription 6 (Homo sapiens) (Q96SW2 whole entry partner): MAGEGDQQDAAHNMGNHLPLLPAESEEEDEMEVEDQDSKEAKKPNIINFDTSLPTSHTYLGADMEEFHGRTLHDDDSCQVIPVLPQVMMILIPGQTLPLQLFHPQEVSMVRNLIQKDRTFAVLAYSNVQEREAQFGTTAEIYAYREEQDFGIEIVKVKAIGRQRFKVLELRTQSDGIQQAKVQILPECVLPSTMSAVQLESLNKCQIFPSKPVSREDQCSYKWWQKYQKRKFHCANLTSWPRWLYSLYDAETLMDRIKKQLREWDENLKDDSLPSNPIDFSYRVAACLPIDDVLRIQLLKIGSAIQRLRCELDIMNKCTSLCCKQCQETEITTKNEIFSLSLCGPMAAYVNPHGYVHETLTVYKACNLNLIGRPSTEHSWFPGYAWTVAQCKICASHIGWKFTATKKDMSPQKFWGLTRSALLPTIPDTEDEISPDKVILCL
Chain of Protein cereblon/Signal transducer and activator of transcription 3 (P40763 whole entry): as the sequence (P40763 whole entry, the tested form may be a part) above
Chain of Protein cereblon/Signal transducer and activator of transcription 3 (Q96SW2 whole entry): as the sequence (Q96SW2 whole entry partner) above
Chain of Protein cereblon/Signal transducer and activator of transcription 4 (Homo sapiens) (Q14765 whole entry, looked up): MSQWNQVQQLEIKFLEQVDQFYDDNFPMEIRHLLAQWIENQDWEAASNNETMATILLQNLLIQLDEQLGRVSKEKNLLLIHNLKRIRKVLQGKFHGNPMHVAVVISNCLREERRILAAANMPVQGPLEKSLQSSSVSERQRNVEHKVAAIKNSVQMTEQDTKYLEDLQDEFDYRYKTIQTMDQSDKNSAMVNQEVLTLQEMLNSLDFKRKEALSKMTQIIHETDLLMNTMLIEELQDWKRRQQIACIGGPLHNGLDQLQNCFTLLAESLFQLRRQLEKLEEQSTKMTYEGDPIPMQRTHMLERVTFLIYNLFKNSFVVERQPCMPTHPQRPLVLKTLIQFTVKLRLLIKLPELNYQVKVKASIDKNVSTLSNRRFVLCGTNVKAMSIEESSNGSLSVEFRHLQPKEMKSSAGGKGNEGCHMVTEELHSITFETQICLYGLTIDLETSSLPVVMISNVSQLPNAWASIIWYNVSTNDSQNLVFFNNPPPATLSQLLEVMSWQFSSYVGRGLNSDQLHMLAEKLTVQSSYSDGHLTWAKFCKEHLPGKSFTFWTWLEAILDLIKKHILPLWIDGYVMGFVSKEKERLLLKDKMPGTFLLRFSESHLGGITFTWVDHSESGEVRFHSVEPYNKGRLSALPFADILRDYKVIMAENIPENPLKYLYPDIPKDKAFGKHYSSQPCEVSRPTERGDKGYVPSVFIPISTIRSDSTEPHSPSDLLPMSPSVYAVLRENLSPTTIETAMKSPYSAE
Chain of Protein cereblon/Signal transducer and activator of transcription 4 (Homo sapiens) (Q96SW2 whole entry, looked up): as the sequence (Q96SW2 whole entry partner) above

With `NC(=O)CC[C@H](NC(=O)[C@@H]1CC[C@@H]2CCN(C(=O)CCCCCC#Cc3cccc4c3CN(C3CCC(=O)NC3=O)C4=O)C[C@H](NC(=O)c3cc4cc(C(=O)P(=O)(O)O)ccc4[nH]3)C(=O)N21)C(=O)NC(c1ccccc1)c1ccccc1` (stereo partly drawn), the Stabilty entry in series [1] is recorded as “Stable”. For the same compound, the Kd was 28 nM in series [2] and over 10 nM in [6]. Also, the outcome in series [3] and in [5] was Active. In addition, the DC50 in [4] was found to be 17 nM.

Regarding `NC(=O)CC[C@H](NC(=O)[C@@H]1CC[C@@H]2CCN(C(=O)CCCCCC#Cc3cccc4c3CN(C3CCC(=O)NC3=O)C4=O)C[C@H](NC(=O)c3cc4cc(C(F)(F)P(=O)(O)O)ccc4[nH]3)C(=O)N21)C(=O)NC(c1ccccc1)c1ccccc1` (stereo partly drawn), the Drug uptake came to 305 ng/mL in series [7], 25560 ng/mL in series [10] and 6350 ng/g in series [11]. The half-maximal degradation concentration (DC50) in series [8] is 61 nM. The outcome in series [9], in [12] and in [13] was inactive.
